Assay results collected from several papers.
Compare with care: the assays were run in different laboratories. In brackets after ≈: the same amount, converted by molar mass.

SMILES	test	test system	conditions	endpoint	value
CC1(F)CN(C(=O)Cn2c(=O)c(C(=O)NCc3ccc(Cl)cc3)cc3nccnc32)C1		aqueous buffer	24 h, pH 7.4, 37 °C	thermodynamic solubility	52.6 µM
CC[C@@](N)(c1cnc(C(F)(F)F)c(Cl)c1)c1c2ncn(C3CC3)c(=O)c2nn1C	nephelometry	aqueous buffer	30 min, pH 6.5	kinetic solubility	80 to 160 µM (≈ 34.1 to 68.3 µg/mL)
N#C/C(=C\c1c[nH]nc1-c1cccc(Br)c1)C(=O)O		PBS	24 h, pH 7.4	kinetic solubility	0.1 µM (≈ 0.0318 µg/mL)
O=C(O)c1cn(-c2ccc(-c3ccc(C(=O)N4CCNCC4)cc3)cc2)cc(O)c1=O		aqueous buffer	pH 7.4	kinetic solubility	290 µM (≈ 122 µg/mL)
C[C@H]1COC2=C1C(=O)C(=O)c1c2ccc2c1CCCC2(C)C		PBS	24 h, pH 7.4, 25 °C	thermodynamic solubility	18.3 µg/mL
CCn1cc(C2CC2)c2c(Cc3cnc(C(F)(F)F)c(Cl)c3)n(C)nc2c1=O	nephelometry	aqueous buffer	30 min, pH 6.5	kinetic solubility	50 to 100 µM (≈ 20.5 to 41.1 µg/mL)
CCNCc1cnn(-c2ccc(-n3ccc(Cl)c(Cl)c3=O)cc2)c1C(F)(F)F		PBS	24 h, pH 7.4	kinetic solubility	144 µM (≈ 62.1 µg/mL)
CC1(F)CN(C(=O)Cn2c(=O)c(C(=O)NCc3ccc(Cl)cc3)cc3nc(N4CCN(CC(=O)O)C4=O)cnc32)C1		aqueous buffer	24 h, pH 7.4, 37 °C	thermodynamic solubility	5660 µM
Cn1cncc1[C@@](N)(c1ccc(Cl)cc1)c1ccc2c(c1)c(-c1cccc(Cl)c1)cc(=O)n2C		FeSSIF	pH 5, 37 °C	solubility	448 µg/mL (≈ 915 µM)
Cn1nc2c(=O)n(C3CC3)ccc2c1[C@](C)(O)c1cnc(C(F)(F)F)c(Cl)c1	nephelometry	aqueous buffer	30 min, pH 6.5	kinetic solubility	80 to 160 µM (≈ 33 to 66 µg/mL)
Cc1cc(C#N)cc(C)c1Oc1nc(Nc2ccc(C#N)cc2)nc(N)c1Br		FaSSIF	24 h, pH 6.5	thermodynamic solubility	0.52 µg/mL
CCn1cc(C2CC2)c2c(Cc3ccc(C(F)(F)F)nc3)n(C)nc2c1=O	nephelometry	aqueous buffer	30 min, pH 6.5	kinetic solubility	130 to 260 µM (≈ 48.9 to 97.9 µg/mL)
CN(C)C(=O)CN1CCN(c2cnc3c(cc(C(=O)NCc4ccc(Cl)cc4)c(=O)n3CC(=O)N3CC(C)(F)C3)n2)C1=O		aqueous buffer	24 h, pH 7.4, 37 °C	thermodynamic solubility	< 1.56 µM
CCn1cc(C2CC2)c2c(Cc3ccc(C(F)(F)F)c(F)c3)n(C)nc2c1=O	nephelometry	aqueous buffer	30 min, pH 6.5	kinetic solubility	16 to 32 µM (≈ 6.29 to 12.6 µg/mL)
CCNC(=O)c1cnn(-c2ccc(-n3ccc(Cl)c(Cl)c3=O)cc2)c1C(F)(F)F		PBS	24 h, pH 7.4	kinetic solubility	0.2 µM (≈ 0.089 µg/mL)
